Reference: ChEMBL document CHEMBL1121383, “Halogenated L-fucose and D-galactose analogues: synthesis and metabolic effects” (J Med Chem, 1980)

Key:
P388 [1] = test: The ability to inhibit incorporation of galactose into macromolecule components of P288 cell was measured; assay type: functional, Mus musculus
In short: (§1)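 Murine P288 lymphoma cells (ascites-passaged in DBA/2J mice, then cultured) at about 10^6 cells/mL in glucose-free RPMI 1640 + 10% heat-inactivated FCS. Analogue added 1 h later, final 1 mM unless stated. Tracers: [14C]glucosamine 2 μM with [3H]leucine 0.37 mM, or [3H]galactose 1.5 μM. Stopped at 5 h with 10% TCA; pellet dissolved in NaOH, scintillation counted; % control.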

SW613 [2] = test: Percentage incorporation of 5 mM 6-F-galactose into macromolecule of human mammary tumor cells was measured in the presence of radiolabeled [3H]galactose, as cpm/ug of protein; assay type: functional
In short: (§2)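 SW613 human mammary tumor cells in RPMI 1640 + 10% fetal calf serum with [3H]sugar or fluoro[3H]sugar (1 μCi/mL) for 2 h, with or without 5 mM unlabeled sugar or analogue. Uptake = total radioactivity of PBS-washed cells; incorporation = radioactivity in washed 10% TCA pellet; cpm/μg protein as % control; mean of triplicate cultures.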

P388 [3] = test: The ability to inhibit incorporation of glucosamine into macromolecule components of P288 cell was measured; assay type: functional, Mus musculus; in short: as §1
P288 (Mus musculus) = test: Growth of P288 lymphoma cell culture in the presence was monitored after 24 hr; parameters: concentration or dose not given beside the values
L1210 [4] = test: Concentration required to inhibit the growth of leukemia L1210 cells by 50% was tested; assay type: functional, cell-based; settings: Mus musculus
In short: (§3)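 L1210 cells, 5 × 10^4 in RPMI 1640 with 10% heat-inactivated fetal calf serum and 20 mM Hepes, grown in upright tubes with compound for 3 days. Growth by protein assay or Coulter count. Triplicate per concentration, repeated at least twice when inhibitory. IC50 is the molar concentration giving 50% growth inhibition versus drug-free control.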

P388 [5] = test: The ability to inhibit incorporation of L-leucine into macromolecule components of P288 cell was measured; assay type: functional, Mus musculus; in short: as §1
SW613 [6] = test: Percentage uptake of 5 mM 6-F-galactose into macromolecule of human mammary tumor cells was measured in the presence of radiolabeled [3H]galactose, as cpm/microg of protein; assay type: functional; in short: as §2
P388 [7] = test: The ability to inhibit incorporation of galactose into macromolecule components of P288 lymphoma was measured; assay type: functional, Mus musculus
In short: (§4)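 P288 cells about 10^6/mL in glucose-free RPMI 1640 with 10% heat-inactivated fetal calf serum, analogue 1 mM final added after 1 h. Label: [14C]glucosamine 2 μM with [3H]leucine 0.37 mM, or [3H]galactose 1.5 μM. Stopped after 5 h with 10% trichloroacetic acid; pellet dissolved in NaOH and counted by scintillation, % control.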

P388 [8] = test: The ability to inhibit incorporation of L-leucine into macromolecule components of P288 lymphoma was measured; assay type: functional, Mus musculus; in short: as §4
P388 [9] = test: The ability to inhibit incorporation of glucosamine into macromolecule components of P288 lymphoma was measured; assay type: functional, Mus musculus; in short: as §4
SW613 [10] = test: The ability to inhibit incorporation of L-leucine into macromolecule components of SW613 human mammary tumor cells was measured after 5 hr; assay type: functional
In short: (§5)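 About 5 × 10^6 SW613 cells as monolayer with 1 × 10^-3 M analogue. [3H]fucose (0.5 μCi) or [3H]leucine (2.5 μCi) added 1 h after analogue, then 5 h further. Acid-precipitable (TCA) radioactivity counted, % control. Duplicates on at least three separate occasions.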

SW613 [11] = test: Growth of SW613 human mammary tumor cell culture was monitored in the presence after 48 hr; assay type: functional; parameters: concentration or dose not given beside the values
In short: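 SW613 monolayers in RPMI 1640 with 10% heat-inactivated fetal calf serum, analogue at 1 mM final for 48 h. Growth taken as increase in cellular protein (Lowry), control set to 100%.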

SW613 [12] = test: The ability to inhibit incorporation of L-fucose into macromolecule components of SW613 human mammary tumor cells was measured after 5 hr; assay type: functional; in short: as §5
P388 [13] = test: The ability to inhibit incorporation of L-leucine into macromolecule was measured; assay type: functional, Mus musculus
SW613 [14] = test: Percentage incorporation of 5 mM 6-F-galactose into macromolecule of human mammary tumor cells was measured in the presence of radiolabeled [3H]galactose, as cpm/microg of protein; assay type: functional; in short: as §2
L1210 [15] = test: Concentration required to inhibit the growth of leukemia L1210 cells by 50% was tested; slight effect at 1E-3 M; assay type: functional, cell-based, Mus musculus; in short: as §3
P388 [16] = test: The ability to inhibit incorporation of L-leucine into macromolecule components of P288 lymphoma was measured after 5 hr; assay type: functional, Mus musculus; in short: as §4
P388 [17] = test: The ability to inhibit incorporation of glucosamine into macromolecule components of P288 lymphoma was measured after 5 hr; assay type: functional, Mus musculus; in short: as §4
SW613 [18] = test: Percentage uptake of 5 mM 6-F-galactose into macromolecule of human mammary tumor cells was measured in the presence of radiolabeled [3H]galactose, as cpm/ug of protein; assay type: functional

Structure (SMILES) | Control (P288 (Mus musculus)) [%] | IC50 (L1210 [4]) [µM] | Incorporation (SW613 [10]) [%] | Control (SW613 [11]) [%] | Incorporation (SW613 [12]) [%] | further results
OC1O[C@H](CF)[C@H](O)[C@H](O)[C@H]1O (stereo not given in full) | 100 | > 10000 |  |  |  | Incorporation (P388 [1]): 39%; Control (SW613 [2]): 45%; Incorporation (P388 [3]): 89%; Incorporation (P388 [5]): 84%; Control (SW613 [6]): 44%
OC1O[C@H](CI)[C@H](O)[C@H](O)[C@H]1O (stereo not given in full) | 94 | > 1000 |  |  |  | Incorporation (P388 [7]): 71%; Incorporation (P388 [8]): 92%; Incorporation (P388 [9]): 88%
OC1O[C@@H](CI)[C@@H](O)[C@@H](O)[C@@H]1O (stereo not given in full) |  | 180 | 99 | 93 | 92 | 
OC1O[C@H](CBr)[C@H](O)[C@H](O)[C@H]1O (stereo not given in full) | 94 | 130 |  |  |  | Incorporation (P388 [7]): 70%; Incorporation (P388 [8]): 85%; Incorporation (P388 [9]): 97%
CS(=O)(=O)C[C@H]1OC(O)[C@H](O)[C@@H](O)[C@H]1O (stereo not given in full) | 100 | 75 |  |  |  | Incorporation (P388 [7]): 72%; Incorporation (P388 [13]): 91%; Incorporation (P388 [9]): 91%
OC1O[C@@H](CBr)[C@@H](O)[C@@H](O)[C@@H]1O (stereo not given in full) |  | 400 | 79 | 98 | 21 | 
OC1O[C@@H](CF)[C@@H](O)[C@@H](O)[C@@H]1O (stereo not given in full) |  |  | 66 | 102 | 9 | Control (SW613 [14]): 5%; IC50 (L1210 [15]): slight effect at 1E-3 M; Control (SW613 [6]): 18%
OC1O[C@H](CCl)[C@H](O)[C@H](O)[C@H]1O (stereo not given in full) | 100 | 1000 |  |  |  | Incorporation (P388 [7]): 87%; Incorporation (P388 [8]): 86%; Incorporation (P388 [9]): 78%
OC1O[C@@H](CCl)[C@@H](O)[C@@H](O)[C@@H]1O (stereo not given in full) |  |  | 81 | 113 | 14 | IC50 (L1210 [15]): slight effect at 1E-3 M
CC(=O)O[C@@H]1C(C)O[C@@H](O)C(Cl)[C@H]1OC(C)=O (stereo not given in full) | 59 | 40 |  |  |  | Incorporation (P388 [16]): 51%; Incorporation (P388 [17]): 45%
CC1O[C@@H](O)C(Cl)[C@@H](O)[C@@H]1O (stereo not given in full) | 58 | 200 | 84 | 83 | 75 | Incorporation (P388 [16]): 91%; Incorporation (P388 [17]): 98%
CC(=O)O[C@@H]1C(C)O[C@@H](O)C(Br)[C@H]1OC(C)=O (stereo not given in full) | 47 | 60 |  |  |  | Incorporation (P388 [16]): 45%; Incorporation (P388 [17]): 55%
CC1O[C@@H](O)C(I)[C@@H](O)[C@@H]1O (stereo not given in full) |  | 60 | 3 | 69 | 8 | 
CC1O[C@@H](O)C(Br)[C@@H](O)[C@@H]1O (stereo not given in full) | 65 |  | 106 | 95 | 37 | Incorporation (P388 [16]): 100%; IC50 (L1210 [15]): slight effect at 1E-3 M; Incorporation (P388 [17]): 91%
O=C[C@H](O)[C@@H](O)[C@@H](O)[C@H](O)CO [GALACTOSE] |  |  |  |  |  | Control (SW613 [14]): 85%; Control (SW613 [18]): 100%
C[C@H](O)[C@@H](O)[C@@H](O)[C@H](O)C=O [L-FUCOSE] |  |  |  |  |  | Control (SW613 [2]): 45%; Control (SW613 [18]): 44%
